This assay concerns the target Amyloid-beta precursor protein (Homo sapiens, UniProt P05067). The assay is described as follows: Inhibition constant against [125I]-7 (TZDM) binding to Amyloid beta 1-40 aggregates. The essentials:
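Abeta40 peptide aggregated at 0.5 mg/mL in pH 7.4 buffer (10 mM sodium phosphate, 1 mM EDTA), 37 °C for 36-42 h with shaking. Competition in 1 mL of 40% EtOH: fibrils 10-50 nM final, radiotracer 0.05 nM, inhibitors 10^-5 to 10^-10 M. Nonspecific binding with 2 µM thioflavin-T. Incubated 3 h at room temperature, then GF/B filtration with 10% ethanol washes and gamma counting. Ki from nonlinear regression.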

Molecules are shown by their SMILES.

Sequence of Amyloid-beta precursor protein (P05067 whole entry): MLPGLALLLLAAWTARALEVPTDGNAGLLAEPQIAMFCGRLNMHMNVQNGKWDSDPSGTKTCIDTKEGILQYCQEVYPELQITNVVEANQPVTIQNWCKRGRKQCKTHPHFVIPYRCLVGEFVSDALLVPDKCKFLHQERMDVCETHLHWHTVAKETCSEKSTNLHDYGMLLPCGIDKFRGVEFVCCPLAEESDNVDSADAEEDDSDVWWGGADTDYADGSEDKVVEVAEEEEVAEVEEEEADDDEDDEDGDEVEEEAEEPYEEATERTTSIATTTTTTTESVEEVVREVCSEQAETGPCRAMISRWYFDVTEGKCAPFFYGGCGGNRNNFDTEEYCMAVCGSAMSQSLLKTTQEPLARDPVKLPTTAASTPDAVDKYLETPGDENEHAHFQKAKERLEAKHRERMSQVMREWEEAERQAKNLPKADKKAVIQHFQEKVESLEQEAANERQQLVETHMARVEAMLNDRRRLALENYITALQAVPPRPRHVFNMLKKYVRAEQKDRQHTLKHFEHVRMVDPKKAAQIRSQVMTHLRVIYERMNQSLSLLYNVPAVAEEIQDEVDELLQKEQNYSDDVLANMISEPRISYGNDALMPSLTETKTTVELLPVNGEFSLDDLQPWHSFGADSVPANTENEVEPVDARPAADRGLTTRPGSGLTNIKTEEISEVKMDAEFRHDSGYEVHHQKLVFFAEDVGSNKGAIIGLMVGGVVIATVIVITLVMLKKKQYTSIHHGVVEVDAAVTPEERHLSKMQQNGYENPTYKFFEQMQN

As to `CN(C)c1ccc(-c2nc3ccccn3c2I)cc1`, the Ki is > 2000 nM.

The values above are taken from ChEMBL document CHEMBL1145100, “Structure-activity relationship of imidazo[1,2-a]pyridines as ligands for detecting beta-amyloid plaques in the brain” (J Med Chem, 2003).
